# Compound activity (PubChem BioAssay)
# T cell modulator = modulates CD8 T cell binding to vesicles; 2C CD8+ T cell-vesicle binding, flow cytometry; stronger effect = lower value; response (vesicle binding), % at 7 µM; 0.068% of 330,000 active;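 active = response, share of CD8 T cells binding vesicles, and their 90th percentile fluorescence all below set limits, cut at about 80% in these data, passing the limit was not always enough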;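 also: values below 100% mean blocked vesicle binding to the CD8+ T cells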
#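 Test system: purified 2C TCR transgenic mouse naive CD8+ T cells. Probe or stimulus: QL9-peptide-loaded Drosophila micro-vesicles bearing Ld, ICAM-1 and B7-1. Incubation: binding step 1.5 h, 37 °C, antibody labelling 20 min, ice. Measured by: flow cytometry of vesicle-bound cells.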
# IMP-1 inhibitor = inhibitors of Pseudomonas aeruginosa IMP-1 metallo-beta-lactamase; inhibition, % at 5.6 µM; 0.45% of 290,000 active; purified IMP-1, nitrocefin hydrolysis, epi-absorbance fluorescence;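 active = inhibition above the mean plus 3 SD of all compounds in the same screening run, cut at about 4.5% in these data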;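 also: 0% = IMP-1 with DMSO and 100% = DMSO wells lacking enzyme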
#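 Test system: recombinant IMP-1 enzyme, purified / Medium: HEPES buffer pH 7.1 with ZnSO4 and Brij 35 / Doses: single dose, 5.6 µM / Times: 25 °C, 15 min preincubation, 25 min reaction / Detection: Epi-absorbance via hydrolysed-nitrocefin quenching of white-plate fluorescence, 480/530 nm, EDTA stop / Evaluation: percent inhibition from optical density relative to buffer-blank wells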
# VIM-2 inhibitor = inhibitors of Pseudomonas aeruginosa VIM-2 metallo-beta-lactamase; purified VIM-2, nitrocefin hydrolysis, epi-absorbance fluorescence; 0.89% of 290,000 active; inhibition, % at 5.6 µM;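 active = inhibition above the mean of all tested compounds plus 3 SD, cutoff set per screening run, cut at about 7.5% in these data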;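 also: red hydrolysis product quenches plate fluorescence so inhibitors raise well fluorescence; 0% = enzyme with DMSO and 100% = DMSO without enzyme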
# pCIP destab = compounds decreasing mouse p/CIP protein stability | Q05BA5 | F442A p/CIP-EGFP cells, EGFP fluorescence, 16 h | decrease of EGFP signal, % at 10 µM | 0.01% of 290,000 active | AID 1984;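 active = EGFP signal decrease of at least 30% at 10 µM or well 3 SD below plate mean, unless failing retest; inactive = the rest, including hits failing retest or dose response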
# Fh CTSL1 inh = blocks F. hepatica cathepsin L1 in PFM18AAP counter-screen | recombinant F. hepatica cathepsin L1, Z-Leu-Arg-MCA fluorescence | inhibition, % at 5.96 µM | 0.49% of 300,000 active | AID 1906;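 active = inhibition above the mean of all tested compounds plus 3 SD, set per screening campaign, cut at about 17% in these data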;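 also: 0% = plate median of test compound wells and 100% = 1 µM Z-Phe-Ala-diazomethylketone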
# SUMO HTRF inh = SUMOylation inhibition | HTRF SUMOylation assay, SAE1/SAE2 + UBC9, in vitro | inhibition, % at 35 µM | 0.36% of 290,000 active | AID 2006; in the data active = inhibition above about 50%, passing the limit was not always enough
# Target sequence (P63279 whole entry, looked up): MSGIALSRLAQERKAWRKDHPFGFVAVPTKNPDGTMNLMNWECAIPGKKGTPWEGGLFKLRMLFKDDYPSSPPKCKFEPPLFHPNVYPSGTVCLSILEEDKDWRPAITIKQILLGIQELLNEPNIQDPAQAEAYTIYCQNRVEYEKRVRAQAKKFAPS
# * hit, by the source's call; i = inactive; nt = no result shown. Sampled rows, rich in hits. Any-hit rate of the full collection: about 1.9%.
SMILES,T cell modulator,IMP-1 inhibitor,VIM-2 inhibitor,pCIP destab,Fh CTSL1 inh,SUMO HTRF inh
CCn1c(N2CCN(Cc3ccc([N+](=O)[O-])cc3)CC2)nc2ccccc21,549,23*,-1,-20,0,8
CCOc1cc(N2CCOCC2)c(OCC)cc1NC(=O)COC(=O)c1ccc(Cl)cc1N,140,nt,nt,nt,nt,nt
COc1ccc(C2CC(c3ccccc3C)n3nc(N)nc3N2)cc1 (stereo not given),81,-2,-4,-17,-4,3
CCOC(=O)c1cc2occc2n1Cc1ccc(F)cc1,293,24*,-3,-18,-3,14
CCCN1CCN(CCCNC(=S)Nc2ccc3nc(N4CCN(CC)CC4)cc(C)c3c2)CC1,359,-4,0,80*,-4,14
CC1CCN(S(=O)(=O)c2cccc(C(=O)Nc3nncs3)c2)CC1,223,-4,-3,8,3,16
NC(=O)NC(=O)CSc1nc(-c2ccccc2)c(-c2ccccc2)n1CC1CCCO1 (stereo not given),138,-1,0,-2,20*,21
Cc1ccc(OCCn2ccnc2)c([N+](=O)[O-])c1,322,-3,-2,2,-1,4
O=S(=O)(Nc1ccc2c3c(cccc13)CC2)c1ccc(F)cc1,286,7.8*,0,-17,0,0
C=CC[C@H](CC(=O)OC(C)(C)C)C(=O)OC[C@@H]1CCCN1C(=O)[C@H](CC=C)CC(=O)N[C@H](CO)Cc1ccccc1,252,nt,nt,nt,nt,nt
Cc1ccc(NS(=O)(=O)c2ccc3c(c2)OCCCO3)cc1S(=O)(=O)N1CCOCC1,649,nt,nt,nt,nt,nt
C=CCNC(=S)N/N=C(\C)c1cccnc1,284,-4,0,-5,9,-2
COc1ccc(-c2cc(C(F)(F)F)n3ncc(C(=O)NCc4ccco4)c3n2)cc1,160,-4,8.2*,-15,1,64*
COc1ccc(C(=O)C(OC(=O)CNC(=O)c2ccco2)c2ccccc2)cc1 (stereo not given),272,0,1,-10,33*,-17
Cc1cc(NCCCO)n2c(nc3ccccc32)c1C#N,588,-2,6,-1,2,19
COc1ccc(-c2cc(C(=O)N3CC4(C)CC3CC(C)(C)C4)no2)cc1OC (stereo not given),270,-3,-2,-10,17*,-3
O=C(CN1C(=O)/C(=C\C=C\c2ccccc2)SC1=S)Nc1ccc(F)cc1,495,0,0,-29,4,38
COCCn1c(C)cc(C(=O)CN2C(=O)NC3(CCCCCCC3)C2=O)c1C,0.0*,-3,-6,-2,7,11
Cn1nc(C(=O)OCC(=O)c2ccc(Br)cc2)c2ccccc2c1=O,308,nt,nt,nt,nt,nt
O=C(O)CC/C(=N/Nc1ncc(C(F)(F)F)cc1Cl)C(=O)O,213,-4,-4,4,2,-7
COc1ccc(C(C)=O)cc1CC(=O)NCCCn1ccnc1,223,4.8*,-2,-3,3,-9
CC(C(=O)Nc1ccccc1Br)N1c2cccc3cccc(c23)S1(=O)=O (stereo not given),385,-1,-1,-11,0,-20
S=C(NCc1cccnc1)Nc1ccc(Oc2ccc(Cl)cc2)cc1,191,-2,-3,-13,7,11
Cc1cc(C)cc(NC(=O)C(c2ccccc2)N2CCN(CC(=O)NC3CC3)CC2)c1 (stereo not given),440,nt,nt,nt,nt,nt
C[C@H](CO)N1C[C@H](C)[C@@H](CN(C)C)Oc2c(NS(=O)(=O)c3ccccc3)cccc2C1=O,0.0*,nt,nt,nt,nt,nt
SMILES,T cell modulator,IMP-1 inhibitor,VIM-2 inhibitor,pCIP destab,Fh CTSL1 inh,SUMO HTRF inh
O=C(O)CCCNc1cc(N2CCN(C(=O)c3ccco3)CC2)c2noc3c2c1C(=O)c1ccccc1-3,167,8.2*,4,-9,7,-25
CCCCn1c(CCn2nc(C)c(Br)c2C)n[nH]c1=S,183,1,8.1*,-8,-2,19
Cc1cccn2c(=O)c3cc(C(=O)NCC4CCCO4)c(=N)n(CCc4ccccc4)c3nc12 (stereo not given),299,-4,0,-18,5,23
Cc1nn2c(NCCOCCO)c3c(nc2c1-c1ccccc1)CCC3,351,-3,4,-19,4,5
Cc1cccc(C)c1Nc1nnc(SCC(=O)NCc2cccs2)s1,267,-2,0,4,-2,-15
O=C(O)CSc1cc(NS(=O)(=O)c2ccc(Cl)cc2)c2ccccc2c1O,179,2,2,-7,0,77*
